Assay results published in ChEMBL document CHEMBL1135681, “Syntheses and structure-activity relationships of nonnatural beta-C-nucleoside 5'-triphosphates bearing an aromatic nucleobase with phenolic hydroxy groups: inhibitory activities against DNA polymerases” (J Med Chem, 2002).

How the values were obtained:
[1] = Inhibitory activity against Ex Taq DNA polymerase; assay type: nucleic-acid assay, Thermus aquaticus
Procedure, shortened: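 PCR inhibition assay in 1× Ex Taq buffer, 2 mM Mg2+, 0.2 mM each dNTP, with various concentrations of nonnatural triphosphate added. Cycling: 95 °C 5 min; 30 cycles of 95 °C 30 s, 50 °C 30 s, 72 °C 60 s; final 72 °C 5 min. Product bands quantified by phosphorimager; IC50 taken as concentration giving 50% inhibition of amplification; mean of two independent experiments.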

Nucleic Acid [2] = experiment: Inhibitory activity against LA-Taq DNA polymerase; assay type: nucleic-acid assay, Thermus aquaticus
Procedure, shortened: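 LA-Taq PCR in 1× LA-Taq buffer with 2.5 mM Mg2+ and 0.2 mM each dNTP, plus graded levels of nonnatural triphosphate. Cycling: 95 °C 5 min; 30 cycles of 95 °C 30 s, 50 °C 30 s, 72 °C 60 s; final 72 °C 5 min. Amplified bands measured by phosphorimager; concentration for 50% inhibition determined; two independent experiments averaged.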

Nucleic Acid [3] = experiment: Inhibitory activity against Pfu DNA polymerase.; assay type: nucleic-acid assay, Pyrococcus furiosus
Procedure, shortened: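 Native Pfu polymerase (Pyrococcus furiosus) in native Pfu buffer, 2 mM Mg2+, 0.2 mM each dNTP, with various concentrations of nonnatural triphosphate. Cycling: 95 °C 5 min; 30 cycles of 95 °C 30 s, 50 °C 30 s, 72 °C 60 s; final 72 °C 5 min. PCR bands quantified by phosphorimager; IC50 at 50% inhibition; average of two independent runs.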

Nucleic Acid [4] = experiment: Inhibitory activity against Z-Taq DNA polymerase; assay type: nucleic-acid assay, Thermus aquaticus
Procedure, shortened: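 Z-Taq amplification in 1× Z-Taq buffer, 3 mM Mg2+, 0.2 mM each dNTP, with various nonnatural triphosphate concentrations. Cycling: 95 °C 5 min; 25 cycles of 95 °C 30 s, 50 °C 30 s, 72 °C 30 s; final 72 °C 5 min. Phosphorimager quantitation of product bands; IC50 as 50% inhibition concentration; mean of two independent experiments.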

[5] = molecular target: Pyrobest DNA polymerase (Pyrococcus sp.); experiment: Inhibitory activity against Pyrobest DNA polymerase.

**Q.** Which results are given for `O=P(O)(O)OP(=O)(O)OP(=O)(O)OCC1O[C@@H](c2cccc(O)c2)CC1O` (stereo not given in full)?
**A.** IC50 [1]: 1900 µM; IC50 (Nucleic Acid [2]): 3100 µM; IC50 (Nucleic Acid [3]): 900 µM; IC50 (Nucleic Acid [4]): 6200 µM; IC50 [5]: 2700 µM

**Q.** For `O=P(O)(O)OP(=O)(O)OP(=O)(O)OCC1O[C@@H](c2ccccc2)CC1O` (stereo not given in full), which IC50 [1] is on record?
**A.** Its IC50 is over 16000 µM.

**Q.** And the IC50 (Nucleic Acid [2])?
**A.** The IC50 was over 16000 µM.

**Q.** And the IC50 (Nucleic Acid [3])?
**A.** The IC50 was over 16000 µM.

**Q.** What about the IC50 (Nucleic Acid [4]) of the same compound?
**A.** Its IC50 is over 16000 µM.

**Q.** What about the IC50 [5] of the same compound?
**A.** Its IC50 is over 16000 µM.

**Q.** Which results are given for `O=P(O)(O)OP(=O)(O)OP(=O)(O)OCC1O[C@@H](c2ccccc2O)CC1O` (stereo not given in full)?
**A.** IC50 [1]: 1700 µM; IC50 (Nucleic Acid [2]): 2400 µM; IC50 (Nucleic Acid [3]): 800 µM; IC50 (Nucleic Acid [4]): 3100 µM; IC50 [5]: 1400 µM

**Q.** Which results are given for `O=P(O)(O)OP(=O)(O)OP(=O)(O)OCC1O[C@@H](c2ccc(O)c(O)c2)CC1O` (stereo not given in full)?
**A.** IC50 [1]: 30 µM; IC50 (Nucleic Acid [2]): 700 µM; IC50 (Nucleic Acid [3]): 200 µM; IC50 (Nucleic Acid [4]): 300 µM; IC50 [5]: 500 µM

**Q.** With `O=P(O)(O)OP(=O)(O)OP(=O)(O)OCC1O[C@@H](c2ccc(O)cc2)CC1O` (stereo not given in full) as the compound, how does the IC50 [1] read?
**A.** Its IC50 is 1600 µM.

**Q.** What about the IC50 (Nucleic Acid [2]) of the same compound?
**A.** The IC50 was 3700 µM.

**Q.** What about the IC50 (Nucleic Acid [3]) of the same compound?
**A.** Its IC50 is 900 µM.

**Q.** And the IC50 (Nucleic Acid [4])?
**A.** Its IC50 is 3700 µM.

**Q.** What about the IC50 [5] of the same compound?
**A.** Its IC50 is 1500 µM.
